Source: ChEMBL document CHEMBL1145451, “Discovery of isonicotinamide derived beta-secretase inhibitors: in vivo reduction of beta-amyloid” (J Med Chem, 2007)

Key:
[1] = target: T1, Beta-secretase 1 (Homo sapiens, UniProt P56817); assay: Inhibition of BACE1 assessed as effect on soluble APPbeta N-terminal fragment secretion in HEK293T cells; format: cell-based, HEK-293T
[2] = target: T1, Beta-secretase 1; assay: Inhibition of BACE1 by ECL assay
[3] = Volume of distribution in rat at 2 mg/kg, iv; format: ADME, organism-based; design: dose 2 mg/kg, route intravenous; conditions: in vivo, read-out: Vdss
[4] = Drug level in APP-YAC mouse brain at 50 mg/kg, iv after 0.5 hrs; format: ADME, organism-based; design: dose 50 mg/kg, route intravenous; conditions: read-out: Drug uptake
Procedure, shortened: (§1)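 Time course: transgenic mice expressing human WT APP from a yeast artificial chromosome given a 50 mg/kg i.v. bolus; brain drug concentration measured at 0.5, 1.5, 3 and 4.5 h post-dose.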

[5] = Drug level in APP-YAC mouse brain at 50 mg/kg, iv after 4.5 hrs; format: ADME, organism-based; design: dose 50 mg/kg, route intravenous; conditions: read-out: Drug uptake; procedure, shortened: as §1
[6] = Cmax in rat at 10 mg/kg, po; format: ADME, organism-based; design: dose 10 mg/kg, route oral; conditions: in vivo
[7] = test system: Mus musculus; assay: Reduction of beta amyloid protein 40 level in transgenic APP-YAC mouse at 50 mg/kg, iv after 3 hrs relative to control; format: functional; design: scale not given: the % may be the effect or the level left
Procedure, shortened: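 APP-YAC mice (human WT APP on a yeast artificial chromosome) given i.v. bolus; brain Aβ40 measured at 0.5–4.5 h (time course, 50 mg/kg) and at 3.0 h across 6.25–50 mg/kg; reduction relative to vehicle-treated animals, Tukey-Kramer HSD statistics; γ-secretase inhibitor as positive control.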

[8] = test system: LLC-PK1; assay: Ratio of permeability from basolateral to apical over apical to basolateral side in LLC-PK1 cells transfected with MDR1 by PGP assay; format: ADME, cell-based; conditions: human
[9] = Half life in rat at 2 mg/kg, iv; conditions: in vivo
[10] = test system: Brain; assay: Drug level in APP-YAC mouse brain at 50 mg/kg, iv; format: ADME, organism-based; design: dose 50 mg/kg, route intravenous; conditions: in vivo, read-out: Drug uptake
Procedure, shortened: (§2)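 Dose response: APP-YAC transgenic mice given i.v. bolus doses of 6.25, 12.5, 25 or 50 mg/kg; brain drug concentration determined 3.0 h post-dose.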

[11] = test system: Rattus norvegicus; assay: Plasma clearance in rat at 2 mg/kg, iv; format: ADME, organism-based; design: dose 2 mg/kg, route intravenous; conditions: in vivo
[12] = test system: Brain; assay: Drug level in APP-YAC mouse brain at 25 mg/kg, iv; format: ADME, organism-based; design: dose 25 mg/kg, route intravenous; conditions: in vivo, read-out: Drug uptake; procedure, shortened: as §2
[13] = Oral bioavailability in rat; format: ADME, organism-based; conditions: in vivo
[14] = Ratio of drug level in APP-YAC mouse brain to IC50 for BACE1 in HEK293T cells; format: ADME, cell-based; conditions: hek-293t
[15] = Drug level in APP-YAC mouse brain at 20 mg/kg, iv after 30 mins; format: ADME, organism-based; design: dose 20 mg/kg, route intravenous; conditions: read-out: Drug uptake
Procedure, shortened: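 Brain penetration: brain concentration in mice measured 30 min after a 20 mg/kg i.v. dose, n of 3, reported in nM.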

T1 sequence (P56817 whole entry, the tested form may be a part): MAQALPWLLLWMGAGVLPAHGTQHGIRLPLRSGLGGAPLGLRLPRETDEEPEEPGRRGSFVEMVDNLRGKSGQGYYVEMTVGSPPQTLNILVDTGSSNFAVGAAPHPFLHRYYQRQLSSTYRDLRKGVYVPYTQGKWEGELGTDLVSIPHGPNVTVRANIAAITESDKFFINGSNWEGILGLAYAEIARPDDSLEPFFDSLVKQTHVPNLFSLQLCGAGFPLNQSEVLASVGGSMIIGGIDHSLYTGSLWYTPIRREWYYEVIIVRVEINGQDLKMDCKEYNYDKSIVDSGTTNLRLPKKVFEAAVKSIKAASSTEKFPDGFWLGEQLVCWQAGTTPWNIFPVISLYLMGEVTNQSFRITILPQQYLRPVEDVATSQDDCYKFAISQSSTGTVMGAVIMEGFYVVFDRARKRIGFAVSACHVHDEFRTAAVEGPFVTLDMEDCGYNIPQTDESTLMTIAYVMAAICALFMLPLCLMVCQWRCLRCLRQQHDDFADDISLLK

Compound | IC50 [1] [nM] | IC50 [2] [nM] | Ratio [8] | Ratio [14] | concentration at 0.5 h [15] [nM] | other results
CN(c1cc(C(=O)N[C@H](CO)Cc2cc(F)cc(F)c2)cc(NCC2CC2)n1)S(C)(=O)=O | – | 1100 | – | – | – | –
CC1CC1CN(C)c1cc(C(=O)N[C@@H](Cc2cc(F)cc(F)c2)[C@@H](N)CF)cc(N(C)S(=O)(=O)C(C)C)n1 (mixture of isomers) | – | – | – | – | 3080 | –
CCCN(CC1CC1)c1cc(C(=O)N[C@H](CO)Cc2ccccc2)cc(N(C)S(=O)(=O)C(C)C)n1 | > 20000 | 350 | 3.6 | < 0.07 | 1400 | –
CC1CC1CNc1cc(C(=O)N[C@@H](Cc2ccccc2)[C@@H](N)CF)cc(N(C)S(=O)(=O)C(C)C)n1 (mixture of isomers) | – | – | – | – | 560 | –

Further lines, with some results ahead:

IC50 [1] [nM] | IC50 [2] [nM] | Ratio [8] | Ratio [14] | concentration at 0.5 h [15] [nM] | Compound | other results
> 20000 | 14 | – | – | – | CC(C)S(=O)(=O)N(C)c1cc(C(=O)N[C@H](CO)Cc2cc(F)cc(F)c2)cc(NC[C@H]2C[C@@H]2C)n1 | –
49 | 2 | > 50 | 11.4 | – | CC(C)S(=O)(=O)N(C)c1cc(C(=O)N[C@@H](Cc2ccccc2)[C@@H](N)CF)cc(NC[C@H]2C[C@@H]2C)n1 | Vd [3]: 3.9 L/kg; concentration at 0.5 h [4]: 5800 nM; concentration at 4.5 h [5]: 700 nM; Cmax [6]: 300 nM; Activity [7]: 34%; half-life [9]: 1.6 h; concentration [10]: 1900 nM; clearance [11]: 45.8 mL/min/kg; concentration [12]: 700 nM; bioavailability [13]: 13%
910 | 18 | 4.8 | 3.4 | – | CC(C)S(=O)(=O)N(C)c1cc(C(=O)N[C@@H](Cc2ccccc2)[C@@H](N)CF)cc(N(C)C[C@H]2C[C@@H]2C)n1 | Vd [3]: 4.2 L/kg; Cmax [6]: 200 nM; clearance [11]: 59.1 mL/min/kg; bioavailability [13]: 8%
